For orientation: inhibition in vivo means the drop in the measured response relative to a control, in per cent. Low readings indicate little suppression, high ones strong suppression. As a reminder, the IC50 is the point on the concentration scale where inhibition reaches its midpoint. A higher IC50 goes with weaker potency in that assay. As usually defined, the bioavailability is dose-corrected exposure relative to a reference, in per cent. Low values mean poor availability, high ones good availability. As a reminder, the Inhibition is the share of the control response that was lost under treatment. Read a high Inhibition as strong suppression.

The subject of one data set is Rattus norvegicus. Briefly: Compound was tested for the inhibition of dyspnea in hyperreactive rats dosed at 5 mg/kg po. Type of data set: functional. Conditions: for inhibition in vivo at 5 mg/kg: Rattus norvegicus, po. Put shortly: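 Inbred hyperreactive rats (n = 6) pretreated with methysergide 3 μg/kg iv. Sodium salt given po in 1% or 0.5% methocel 2 h before ovalbumin antigen challenge. Read-out is percent inhibition of dyspnea duration versus litter mate-matched vehicle-treated controls.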

The target of data set [1] is T1, Polyunsaturated fatty acid 5-lipoxygenase (Homo sapiens, UniProt P09917).
T1 sequence (P09917 whole entry): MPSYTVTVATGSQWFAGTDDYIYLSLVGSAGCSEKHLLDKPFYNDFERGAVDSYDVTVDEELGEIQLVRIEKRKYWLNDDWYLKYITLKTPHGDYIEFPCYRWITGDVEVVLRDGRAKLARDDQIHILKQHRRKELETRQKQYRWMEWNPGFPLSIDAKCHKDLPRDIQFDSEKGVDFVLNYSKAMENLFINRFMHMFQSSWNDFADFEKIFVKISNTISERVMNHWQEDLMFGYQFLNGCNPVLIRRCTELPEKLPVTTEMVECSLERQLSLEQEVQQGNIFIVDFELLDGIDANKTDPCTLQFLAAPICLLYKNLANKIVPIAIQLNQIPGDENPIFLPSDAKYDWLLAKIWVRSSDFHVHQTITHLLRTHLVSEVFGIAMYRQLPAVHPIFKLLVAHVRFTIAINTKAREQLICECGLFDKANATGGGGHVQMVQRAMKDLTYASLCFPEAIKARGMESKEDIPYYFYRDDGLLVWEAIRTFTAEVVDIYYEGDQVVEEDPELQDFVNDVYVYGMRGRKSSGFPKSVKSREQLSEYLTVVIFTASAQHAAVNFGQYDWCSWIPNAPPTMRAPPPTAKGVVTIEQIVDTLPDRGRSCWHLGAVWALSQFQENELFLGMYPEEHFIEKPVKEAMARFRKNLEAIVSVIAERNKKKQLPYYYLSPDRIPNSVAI
Briefly: Inhibition of Human 5-lipoxygenase. Put shortly: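 Enzyme source is the 100000g supernatant (S100) of insect cells overexpressing human 5-LO. Activity followed spectrophotometrically as 5-HPETE production. IC50 is the mean of at least two independent determinations unless the value came from a single titration.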

The target of data set [2] is T2, Arachidonate 5-lipoxygenase-activating protein (Homo sapiens, UniProt P20292).
T2 sequence (P20292 whole entry): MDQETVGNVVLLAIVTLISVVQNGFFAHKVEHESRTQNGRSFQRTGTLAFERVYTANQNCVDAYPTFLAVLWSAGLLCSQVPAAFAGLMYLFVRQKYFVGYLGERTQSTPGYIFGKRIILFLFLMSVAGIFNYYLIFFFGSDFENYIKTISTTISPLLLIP
The data set is described as follows: Inhibition of 5-lipoxygenase activating protein using human leukocyte membrane preparations. The method in brief:
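Binding assay on human leukocyte membrane preparations, measuring displacement of [¹²⁵I]-L-691,831 by drug. IC50 is the mean of at least two independent determinations unless the value came from a single titration.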

Data set [3] can be described thus: Bioavailability in rat. The format is ADME, organism-based. The conditions noted are these: in vivo. The method in brief:
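Rats dosed with sodium salts, 20 mg/kg po in 1% methocel and 5 mg/kg iv in PEG 200 (n = 2); plasma profiles collected over 0–6 h. Bioavailability calculated as AUC_po/4 × AUC_iv.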

Regarding `CCC(OCCc1c2c3c(c(OCc4ccc(-c5ccccc5)cn4)ccc3n1Cc1ccc(Cl)cc1)CC(C)S2)C(=O)O` (stereo not given), the inhibition in vivo at 5 mg/kg in the data set on Rattus norvegicus stood at 50%.

Take `CC1Cc2c(OCc3ccc(-c4ccccc4)cn3)ccc3c2c(c(CCc2ccccc2C(=O)O)n3Cc2ccc(Cl)cc2)S1` (stereo not given): the IC50 in data set [1] is 360 nM.

For the compound `COc1ccc(COc2ccc3c4c2CC(C)Sc4c(CSc2ccccc2C(=O)O)n3Cc2ccc(Cl)cc2)nc1` (stereo not given), the IC50 in data set [1] worked out at 52 nM; in data set [2] it was 370 nM.

On to `CC1Cc2c(OCc3ccc4ccccc4n3)ccc3c2c(c(CSc2ccccc2C(=O)O)n3Cc2ccc(Cl)cc2)S1` (stereo not given), for which the half-inhibitory concentration (IC50) in data set [1] was 70 nM; in data set [2], 72 nM.

In turn, `CC1Cc2c(OCc3ccc(-c4ccccc4)cn3)ccc3c2c(c(CSc2ccccc2C(=O)O)n3Cc2ccc(Cl)cc2)S1` (stereo not given) displayed a 50% inhibitory concentration (IC50) in data set [1] of 30 nM. The same compound had a bioavailability in data set [3] below 5%.

`CC1Cc2c(OCc3ccc(-c4ccccc4)cn3)ccc3c2c(c(CCOc2ccccc2CC(=O)O)n3Cc2cccc(Cl)c2)S1` (stereo not given) yielded an IC50 in data set [1] of 40 nM.

Turning to `CC1Cc2c(OCc3ccc(-c4ccccc4)cn3)ccc3c2c(c(COc2ccccc2CC(=O)O)n3Cc2cccc(Cl)c2)S1` (stereo in doubt; 14b), in data set [1], the half-maximal inhibitory concentration (IC50) was 18 nM. Besides, in data set [3], the F worked out at 11%. Besides, in the data set with Rattus norvegicus, at 5 mg/kg the inhibition in vivo was 74%.

With `CC(C)(C)Sc1c(CC(C)(C)C(=O)O)n(Cc2ccc(Cl)cc2)c2ccc(OCc3ccc4ccccc4n3)cc12` [QUIFLAPON], the IC50 is above 10000 nM in data set [1] and 1.6 nM in data set [2].

In data set [1], `CC1Cc2c(OCc3ccc(-c4ccccc4)cn3)ccc3c2c(c(CCOc2ccccc2CC(=O)O)n3Cc2ccc(Cl)cc2)S1` (stereo not given) yielded an IC50 of 60 nM. In data set [3], the bioavailability came to 15%. In the data set on Rattus norvegicus, this compound registered an inhibition in vivo at 5 mg/kg of 47%.

On to `CC1Cc2c(OCc3ccccn3)ccc3c2c(c(CSc2ccccc2C(=O)O)n3Cc2ccc(Cl)cc2)S1` (stereo not given), for which the 50% inhibitory concentration (IC50) in data set [1] came to 55 nM; in data set [2], 760 nM.

In data set [1], `CC1Cc2c(OCc3ccc(-c4ccccc4)cn3)ccc3c2c(c(CCOc2ccccc2CC(=O)O)n3Cc2ccc(F)cc2)S1` (stereo not given) returned an IC50 of 60 nM. In data set [3], the bioavailability came out at 4%. The inhibition in vivo at 5 mg/kg with Rattus norvegicus is 36%.

`CC(C)c1ccc2c(c1)c(SC(C)(C)C)c(CC(C)(C)C(=O)O)n2Cc1ccc(Cl)cc1` yielded an IC50 in data set [1] above 10 nM.

Consider `CC1Cc2c(OCc3ccc(-c4ccccc4)cn3)ccc3c2c(c(COc2ccccc2CC(=O)O)n3Cc2cccc(Cl)c2)S1` (stereo in doubt; (+)14b), for which 95 nM corresponded to half-maximal inhibition in data set [1] (IC50).

As for `CC1Cc2c(OCc3ccc(-c4ccccc4)cn3)ccc3c2c(c(COc2ccccc2CC(=O)O)n3Cc2ccc(Cl)cc2)S1` (stereo not given), the half-inhibitory concentration (IC50) in data set [1] was determined as 26 nM. In data set [3], this compound came in with a bioavailability of 35%. In addition, the inhibition in vivo at 5 mg/kg with Rattus norvegicus came to 27%.

Consider `CC1Cc2c(OCc3cc4ccccc4cn3)ccc3c2c(c(CSc2ccccc2C(=O)O)n3Cc2ccc(Cl)cc2)S1` (stereo not given), for which the half-maximal inhibitory concentration (IC50) stood at 175 nM in data set [1] and 2900 nM in data set [2].

With `CC1Cc2c(OCc3ccc(-c4ccccc4)cn3)ccc3c2c(c(CCOc2ccc(Cl)cc2C(=O)O)n3Cc2ccc(Cl)cc2)S1` (stereo not given), inhibition in data set [1] was half-maximal at 130 nM (IC50).

`CC1Cc2c(OCc3ccc(-c4ccccc4)cn3)ccc3c2c(c(CCOc2ccccc2CC(=O)O)n3Cc2cccc(F)c2)S1` (stereo not given) gave an IC50 in data set [1] of 23 nM. Besides, the bioavailability in data set [3] is 44%. Besides, in the data set with Rattus norvegicus, testing at 5 mg/kg gave an inhibition in vivo of 59%.

`CC1Cc2c(OCc3ccc(-c4ccccc4)cn3)ccc3c2c(c(CCSc2ccccc2C(=O)O)n3Cc2ccc(Cl)cc2)S1` (stereo not given): in data set [1], the IC50 amounted to 30 nM. For the same compound, in data set [3], the bioavailability was 10%.

In data set [1], `CC1Cc2c(OCc3ccc(-c4ccccc4)cn3)ccc3c2c(c(CCOc2ccccc2C(=O)O)n3Cc2ccc(Cl)cc2)S1` (stereo not given) registered a half-maximal inhibitory concentration (IC50) of 60 nM. In data set [3], this compound yielded a bioavailability of 37%. Besides, the inhibition in vivo at 5 mg/kg with Rattus norvegicus was 42%.

Turning to `CC1Cc2c(OCc3ccc(-c4ccccc4)cn3)ccc3c2c(c(COc2ccccc2CC(=O)O)n3Cc2cccc(Cl)c2)S1` (stereo in doubt; (-)14b), the IC50 in data set [1] worked out at 10 nM. The compound also returned a F in data set [3] of 32%. In the data set on Rattus norvegicus (5 mg/kg), this compound returned an Inhibition of 58%.

For `CC1Cc2c(OCc3ccc4ccccc4n3)ccc3c2c(c(COc2ccccc2CC(=O)O)n3Cc2ccc(Cl)cc2)S1` (stereo not given), the results for the half-maximal inhibitory concentration (IC50) in data set [1] and in data set [2] were 100 nM and 32 nM, respectively.

Regarding `CC1Cc2c(OCc3ccc(-c4ccccc4)cn3)ccc3c2c(c(COCc2ccccc2C(=O)O)n3Cc2ccc(Cl)cc2)S1` (stereo not given), inhibition in data set [1] was half-maximal at 62 nM (IC50). That is a double-digit nanomolar value.

In turn, `CC1Cc2c(OCc3ccc(-c4ccccc4)cn3)ccc3c2c(c(CCOc2cccc(C(=O)O)c2)n3Cc2ccc(Cl)cc2)S1` (stereo not given) had an IC50 in data set [1] of 170 nM.

The values above are taken from ChEMBL document CHEMBL1128640, “Thiopyranol[2,3,4-c,d]indoles as inhibitors of 5-lipoxygenase, 5-lipoxygenase-activating protein, and leukotriene C4 synthase” (J Med Chem, 1995).
